Assay results reported in article PMC5599994 (Clinical Pharmacology in Drug Development, 2017).
“And” between values parts separate entries of the source, which are not always exact repeats. Equal entries are not always repeated.

Tests used:
[1] = test system: CYP1A2 mRNA; assay: CYP mRNA induction in HepaRG cell cultures; format: in vitro ADME, human; details: 24 hours
[2] = format: in vivo, human; details: plasma; midazolam 7.5 mg oral single dose alone, day 1
[3] = Safety and tolerability; format: in vivo, human
[4] = test system: CYP3A4; assay: Clinical drug-drug interaction: ratio; format: in vivo, human; details: (midazolam + tenapanor)/midazolam; tenapanor 15 mg twice daily; healthy volunteers
[5] = test system: CYP2B6 mRNA; assay: CYP mRNA induction in HepaRG cell cultures; format: in vitro ADME, human; details: 24 hours; for maximal increase in CYP2B6 mRNA levels relative to vehicle control: positive controls
[6] = target: CYP2C19 (Homo sapiens, UniProt P33261); assay: Reversible CYP inhibition in human liver microsomes; format: in vitro ADME
CYP2C19, sequence (P33261 whole entry): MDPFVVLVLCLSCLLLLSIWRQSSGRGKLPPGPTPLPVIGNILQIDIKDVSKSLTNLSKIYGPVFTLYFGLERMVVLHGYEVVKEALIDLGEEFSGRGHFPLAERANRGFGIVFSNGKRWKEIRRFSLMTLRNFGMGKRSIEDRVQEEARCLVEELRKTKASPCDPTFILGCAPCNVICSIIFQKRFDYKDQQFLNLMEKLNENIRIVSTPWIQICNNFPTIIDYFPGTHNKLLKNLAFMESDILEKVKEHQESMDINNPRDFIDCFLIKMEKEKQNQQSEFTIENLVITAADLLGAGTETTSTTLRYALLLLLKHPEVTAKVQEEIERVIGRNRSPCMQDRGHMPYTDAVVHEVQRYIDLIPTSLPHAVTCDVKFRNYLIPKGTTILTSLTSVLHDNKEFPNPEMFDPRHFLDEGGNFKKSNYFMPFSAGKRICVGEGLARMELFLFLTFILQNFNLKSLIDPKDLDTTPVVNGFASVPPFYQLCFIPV
Summary of the method: (§1)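 A cocktail at or below KM was incubated 5 min at 37°C with NADPH in 150-donor pooled human liver microsomes: phenacetin 30 μM (CYP1A2), diclofenac 10 μM (CYP2C9), (S)-mephenytoin 35 μM (CYP2C19), bufuralol 5 μM (CYP2D6), midazolam 3 μM (CYP3A4/5). Test compound was run at 0.1–30 μM (six levels), in triplicate. TCA quench, then LC-MS/MS (MRM) of metabolites. IC50 was fitted from % of DMSO-control activity versus log concentration; inhibition only at top concentration was reported as >30 μM.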

[7] = target: CYP2D6 (Homo sapiens, UniProt P10635); assay: Reversible CYP inhibition in human liver microsomes, bufuralol marker; format: in vitro ADME
CYP2D6, sequence (P10635 whole entry): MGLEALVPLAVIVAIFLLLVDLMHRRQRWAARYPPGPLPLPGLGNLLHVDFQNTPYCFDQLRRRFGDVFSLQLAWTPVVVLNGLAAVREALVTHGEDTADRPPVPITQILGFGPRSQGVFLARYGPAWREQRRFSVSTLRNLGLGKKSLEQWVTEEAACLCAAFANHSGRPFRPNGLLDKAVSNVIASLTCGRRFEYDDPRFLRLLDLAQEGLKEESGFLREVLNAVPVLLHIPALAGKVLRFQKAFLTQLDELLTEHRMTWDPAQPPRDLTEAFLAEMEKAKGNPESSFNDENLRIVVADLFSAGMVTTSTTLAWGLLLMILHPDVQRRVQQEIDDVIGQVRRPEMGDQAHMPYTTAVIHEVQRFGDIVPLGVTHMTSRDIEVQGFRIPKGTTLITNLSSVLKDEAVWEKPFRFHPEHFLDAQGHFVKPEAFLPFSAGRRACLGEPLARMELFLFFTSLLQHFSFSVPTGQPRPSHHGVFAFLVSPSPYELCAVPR
Summary of the method: as §1

[8] = target: T1, CYP2C8 (Homo sapiens, UniProt P10632); assay: Reversible CYP inhibition in human liver microsomes, amodiaquine marker; format: in vitro ADME
T1 sequence (P10632 1-490): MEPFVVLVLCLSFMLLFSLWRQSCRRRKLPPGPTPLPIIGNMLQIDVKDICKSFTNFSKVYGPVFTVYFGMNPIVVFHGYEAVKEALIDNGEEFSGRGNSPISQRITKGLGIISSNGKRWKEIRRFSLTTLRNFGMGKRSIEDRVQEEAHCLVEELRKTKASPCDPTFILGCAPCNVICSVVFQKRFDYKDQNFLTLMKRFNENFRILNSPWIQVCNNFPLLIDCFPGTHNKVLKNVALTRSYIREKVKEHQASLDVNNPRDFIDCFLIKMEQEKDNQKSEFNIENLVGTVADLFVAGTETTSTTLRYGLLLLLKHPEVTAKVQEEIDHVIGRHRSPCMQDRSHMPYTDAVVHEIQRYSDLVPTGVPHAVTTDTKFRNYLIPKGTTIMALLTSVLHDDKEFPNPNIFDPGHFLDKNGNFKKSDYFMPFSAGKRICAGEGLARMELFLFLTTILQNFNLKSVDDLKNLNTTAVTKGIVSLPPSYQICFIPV
Summary of the method: (§2)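 Pooled human liver microsomes (150 donors) with NADPH, 10 min at 37°C, using a substrate cocktail at or below KM: bupropion 80 μM (CYP2B6), amodiaquine 2 μM (CYP2C8), nifedipine 25 μM. Test compound was run at six levels, 0.1–30 μM, in triplicate. TCA quench, then metabolite by LC-MS/MS (MRM). IC50 came from a fit of % DMSO-control activity against log concentration; inhibition only at 30 μM was reported as >30 μM.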

[9] = target: T2, CYP2B6 (Homo sapiens, UniProt P20813); assay: Reversible CYP inhibition in human liver microsomes, bupropion marker; format: in vitro ADME
T2 sequence (P20813 1-491): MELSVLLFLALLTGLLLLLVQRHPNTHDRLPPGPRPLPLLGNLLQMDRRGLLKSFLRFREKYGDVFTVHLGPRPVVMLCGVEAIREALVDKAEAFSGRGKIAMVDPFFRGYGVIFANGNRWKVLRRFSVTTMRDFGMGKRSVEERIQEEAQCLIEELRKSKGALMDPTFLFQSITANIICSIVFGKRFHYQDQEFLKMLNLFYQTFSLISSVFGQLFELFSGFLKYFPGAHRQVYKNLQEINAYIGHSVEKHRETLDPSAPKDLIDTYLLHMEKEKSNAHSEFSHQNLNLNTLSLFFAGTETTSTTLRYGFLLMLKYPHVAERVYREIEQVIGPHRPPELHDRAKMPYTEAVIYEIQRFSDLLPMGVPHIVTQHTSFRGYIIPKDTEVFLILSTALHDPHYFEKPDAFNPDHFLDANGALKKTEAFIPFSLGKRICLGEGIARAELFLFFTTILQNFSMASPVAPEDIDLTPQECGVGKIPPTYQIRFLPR
Summary of the method: as §2

[10] = target: T3, CYP1A2 (Homo sapiens, UniProt P05177); assay: Reversible CYP inhibition in human liver microsomes, phenacetin marker; format: in vitro ADME; details: probe phenacetin 30 μM (paracetamol formation)
T3 sequence (P05177 1-516): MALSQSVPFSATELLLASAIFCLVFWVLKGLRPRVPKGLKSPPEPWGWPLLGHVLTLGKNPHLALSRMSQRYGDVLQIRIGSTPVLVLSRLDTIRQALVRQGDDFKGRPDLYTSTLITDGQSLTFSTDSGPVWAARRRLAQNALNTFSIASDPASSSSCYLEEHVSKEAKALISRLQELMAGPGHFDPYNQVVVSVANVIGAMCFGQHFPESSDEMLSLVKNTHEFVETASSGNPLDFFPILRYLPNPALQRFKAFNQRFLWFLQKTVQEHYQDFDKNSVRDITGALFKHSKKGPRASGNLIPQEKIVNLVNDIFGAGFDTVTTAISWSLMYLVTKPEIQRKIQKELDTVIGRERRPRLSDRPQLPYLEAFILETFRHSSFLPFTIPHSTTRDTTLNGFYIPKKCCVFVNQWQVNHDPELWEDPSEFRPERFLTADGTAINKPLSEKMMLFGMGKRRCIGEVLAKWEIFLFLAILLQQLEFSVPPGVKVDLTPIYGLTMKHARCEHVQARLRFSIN
Summary of the method: as §1

[11] = test system: CYP3A4 mRNA; details: HepaRG, 24 hours
[12] = test system: HepaRG cells; assay: Cytotoxicity in the HepaRG induction experiments; format: cell-based, human
[13] = patients with CKD stage 5D on dialysis; in 387 of 390 serum samples; cited from earlier work
[14] = target: CYP2C9 (Homo sapiens, UniProt P11712); assay: Reversible CYP inhibition in human liver microsomes, diclofenac marker; format: in vitro ADME
CYP2C9, sequence (P11712 whole entry): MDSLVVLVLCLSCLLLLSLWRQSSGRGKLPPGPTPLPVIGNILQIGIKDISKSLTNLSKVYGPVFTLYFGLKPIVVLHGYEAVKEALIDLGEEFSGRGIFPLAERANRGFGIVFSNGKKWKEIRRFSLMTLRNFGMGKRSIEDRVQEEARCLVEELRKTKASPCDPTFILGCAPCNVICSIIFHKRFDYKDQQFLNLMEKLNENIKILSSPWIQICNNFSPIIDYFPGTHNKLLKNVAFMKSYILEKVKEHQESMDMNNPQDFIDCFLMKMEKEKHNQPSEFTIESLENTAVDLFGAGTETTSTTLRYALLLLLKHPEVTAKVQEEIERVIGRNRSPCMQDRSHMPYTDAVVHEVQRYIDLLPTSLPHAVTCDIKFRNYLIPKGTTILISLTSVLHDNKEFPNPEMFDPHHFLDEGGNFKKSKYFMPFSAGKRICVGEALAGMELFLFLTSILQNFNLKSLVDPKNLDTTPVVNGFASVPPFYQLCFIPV
Summary of the method: as §1

[15] = test system: CYP3A4/5; format: in vitro ADME; details: human, human liver microsomes, probe midazolam 3 μM (1-OH-midazolam formation)
Summary of the method: as §1

[16] = concentrations of up to 20 μM, all experiments
[17] = tenapanor 15 mg twice daily alone

COc1ccc2[nH]c([S+]([O-])Cc3ncc(C)c(OC)c3C)nc2c1 (centres unmarked) [omeprazole, reference compound]
maximal increase in CYP1A2 mRNA levels relative to vehicle control ([1]; positive control): 32.0 fold

Cc1ncc2n1-c1ccc(Cl)cc1C(c1ccccc1F)=NC2 [Midazolam, midazolam, reference compound]
tmax, median (range) [2]: 0.50 (0.25‐0.55) h | somnolence ([3]; healthy volunteers): 27/28 | volunteers reporting at least 1 AE ([3]; healthy volunteers): 27/28 | AUC0-t ratio (90%CI), geometric least-squares means [4]: 106 (100‐113) % | AUC ratio (90%CI), geometric least-squares means [4]: 107% and 107 (101‐113) % | Cmax ratio (90%CI), geometric least-squares means [4]: 104% and 104 (89.6‐122) %

OCc1ncc2n1-c1ccc(Cl)cc1C(c1ccccc1F)=NC2 [1‐OH‐midazolam]
AUC0-t, arithmetic mean (SD) [2]: 52.1 (29.7) ng·h/mL | AUC0-t, geometric mean (GCV%) [2]: 47.2 (43.1) ng·h/mL | AUC, arithmetic mean (SD) [2]: 54.1 (31.6) ng·h/mL | AUC, geometric mean (GCV%) [2]: 48.8 (43.6) ng·h/mL | Cmax, arithmetic mean (SD) [2]: 26.6 (12.0) ng/mL | Cmax, geometric mean (GCV%) [2]: 24.1 (47.8) ng/mL | t1/2, arithmetic mean (SD) [2]: 5.14 (2.22) h | t1/2, geometric mean (GCV%) [2]: 4.64 (50.0) h | tmax, median (range) [2]: 0.50 (0.25‐0.55) h | AUC0-t ratio (90%CI), geometric least-squares means [4]: 110 (104‐116) % | AUC ratio (90%CI), geometric least-squares means [4]: 110 (103‐116) % | Cmax ratio (90%CI), geometric least-squares means [4]: 103 (87.2‐122) %

Clc1ccc(-c2nc3sccn3c2C=NOCc2ccc(Cl)c(Cl)c2)cc1 [CITCO, 6‐[4‐chlorophenyl]imidazo[2,1‐b][1,3]thiazole‐5‐carbaldehyde O‐[3,4‐dichlorobenzyl]oxime]
maximal increase in CYP2B6 mRNA levels relative to vehicle control [5]: 13.2 fold

CN1Cc2c(Cl)cc(Cl)cc2[C@H](c2cccc(S(=O)(=O)NCCOCCOCCNC(=O)NCCCCNC(=O)NCCOCCOCCNS(=O)(=O)c3cccc([C@@H]4CN(C)Cc5c(Cl)cc(Cl)cc54)c3)c2)C1 [Tenapanor]
IC50 [6]: > 30 µM | Tenapanor IC50 (n = 3) ([6]; human liver microsomes, S-mephenytoin 35 μM to 4-OH-mephenytoin): No IC50 could be determined | IC50 [7]: 3.26 ± 0.54 µM | induction of CYP1A2 mRNA expression [1, 16]: did not induce | IC50 [8]: 10.4 ± 3 µM | IC50 [9]: 15.4 ± 7.5 µM | IC50 at 5 min [10]: > 30 µM | CYP3A4 mRNA induction as % of the positive control response ([11]; 1 of 4 experiments): 16.8% | induction of CYP3A4 mRNA expression ([11]; 1 of 4 experiments): up to 5.85 fold | influence on CYP3A4 mRNA levels ([11]; 3 of 4 experiments): not observed to influence | cytotoxicity to HepaRG cells ([12]; 20 μM): not | cytotoxicity to HepaRG cells ([12]; 50 μM): cytotoxic | serum tenapanor [13]: below the limit of quantification | induction of CYP2B6 mRNA expression [5, 16]: did not induce | IC50 [14]: 14.2 ± 3.2 µM | volunteers reporting at least 1 AE ([3]; healthy volunteers): 9/27 | abdominal pain [3, 17]: 1 n | abnormal gastrointestinal sounds [3, 17]: 2 n | defecation urgency [3, 17]: 1 n | dizziness [3, 17]: 2 n | hypertrophy of tongue papillae [3, 17]: 1 n | gastrointestinal disorders ([3]; tenapanor 15 mg twice daily alone, of the 9 volunteers who reported AEs): 5 volunteers | IC50 at 5 min [15]: 0.402 ± 0.032 µM

CCC1(c2ccccc2)C(=O)NC(=O)NC1=O [phenobarbital]
maximal increase in CYP2B6 mRNA levels relative to vehicle control [5]: 17.0 fold

Cc1ncc2n1-c1ccc(Cl)cc1C(c1ccccc1F)=NC2O (centres unmarked) [4‐OH‐midazolam]
AUC0-t, arithmetic mean (SD) [2]: 5.65 (1.50) ng·h/mL | AUC0-t, geometric mean (GCV%) [2]: 5.47 (26.9) ng·h/mL | AUC, arithmetic mean (SD) [2]: 6.14 (1.56) ng·h/mL | AUC, geometric mean (GCV%) [2]: 5.96 (25.3) ng·h/mL | Cmax, arithmetic mean (SD) [2]: 2.11 (0.757) ng/mL | Cmax, geometric mean (GCV%) [2]: 1.99 (37.6) ng/mL | t1/2, arithmetic mean (SD) [2]: 2.48 (0.820) h | t1/2, geometric mean (GCV%) [2]: 2.37 (30.2) h | tmax, median (range) [2]: 0.50 (0.25‐1.02) h | AUC0-t ratio (90%CI), geometric least-squares means [4]: 106 (99.1‐113) % | AUC ratio (90%CI), geometric least-squares means [4]: 105 (98.7‐111) % | Cmax ratio (90%CI), geometric least-squares means [4]: 105 (90.5‐122) %
